According to ChEMBL document CHEMBL4118024, “Tannins and Tannin-Related Derivatives Enhance the (Pseudo-)Halogenating Activity of Lactoperoxidase” (J Nat Prod, 2017):

Assays:
Conditions in all cases: Bos taurus; call rule not given here
[1] = tested on: O=c1oc2c(O)c(O)cc3c(=O)oc4c(O)c(O)cc1c4c23; test: (§1) Induction of H2O2-inactivated bovine milk lactoperoxidase pseudo-halogenating activity assessed as increase in hypothiocyanate formation by measuring substrate Kcat using thiocyanate as substrate by Lineweaver-Burk plot
In short: (§2)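 Bovine milk LPO, lyophilized (about 80% purity), 5 nM final, in PBS (10 mM, pH 7.4) at 37 °C with 2 mM SCN−, 50 μM TNB and 80 μM H2O2. Compounds from 5 or 10 mM DMSO stocks, final 0.01–500 μM. −OSCN formation followed at 412 nm as TNB conversion to DTNB in a plate reader. KM, Vmax, kcat and specificity constant from Lineweaver–Burk plots. Mean ± SD, n = 3.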

[2] = tested on: Oc1cc(O)c2c(c1)O[C@H](c1ccc(O)c(O)c1)[C@H](O)C2; test: as §1; in short: as §2
O=C(O)c1cc(O)c(O)c(O)c1 [3] = test: as §1; in short: as §2
COC(=O)c1cc(O)c(O)c(O)c1 [4] = test: as §1; in short: as §2
[5] = tested on: O=C(OC[C@H]1O[C@@H](OC(=O)c2cc(O)c(O)c(O)c2)[C@H](OC(=O)c2cc(O)c(O)c(O)c2)[C@@H](OC(=O)c2cc(O)c(O)c(O)c2)[C@@H]1OC(=O)c1cc(O)c(O)c(O)c1)c1cc(O)c(O)c(O)c1; test: as §1; in short: as §2
[6] = tested on: Oc1cc(O)c2c(c1)O[C@@]1(c3ccc(O)c(O)c3)Oc3cc(O)c4c(c3[C@@H]2[C@H]1O)O[C@H](c1ccc(O)c(O)c1)[C@H](O)C4; test: as §1; in short: as §2
[7] = tested on: O=C(O[C@@H]1Cc2c(O)cc(O)cc2O[C@@H]1c1cc(O)c(O)c(O)c1)c1cc(O)c(O)c(O)c1; test: as §1; in short: as §2
[8] = tested on: Oc1cc(O)c2c(c1)O[C@H](c1ccc(O)c(O)c1)[C@H](O)[C@H]2c1c(O)cc(O)c2c1O[C@H](c1ccc(O)c(O)c1)[C@H](O)[C@H]2c1c(O)cc(O)c2c1O[C@H](c1ccc(O)c(O)c1)[C@H](O)C2; test: as §1; in short: as §2
[9] = tested on: O=C(/C=C/c1ccc(O)c(O)c1)O[C@@H]1C[C@](O)(C(=O)O)C[C@@H](O)[C@H]1O; test: as §1; in short: as §2
[10] = tested on: Oc1cc(O)c2c(c1)O[C@H](c1cc(O)c(O)c(O)c1)[C@H](O)C2; test: as §1; in short: as §2
[11] = tested on: O=C(OC[C@H]1O[C@@H](OC(=O)c2cc(O)c(O)c(O)c2)[C@H](O)[C@@H](OC(=O)c2cc(O)c(O)c(O)c2)[C@@H]1O)c1cc(O)c(O)c(O)c1; test: as §1; in short: as §2
[12] = tested on: Oc1cc(O)c2c(c1)O[C@H](c1ccc(O)c(O)c1)[C@H](O)[C@H]2c1c(O)cc(O)c2c1O[C@H](c1ccc(O)c(O)c1)[C@H](O)C2; test: as §1; in short: as §2
[13] = tested on: O=C1O[C@@H]2[C@@H](OC(=O)c3cc(O)c(O)c(O)c3-c3c1cc(O)c(O)c3O)[C@H](O)O[C@@H]1COC(=O)c3cc(O)c(O)c(O)c3-c3c(O)c(O)c4oc(=O)c5c(c(O)c(O)c6oc(=O)c3c4c65)-c3c(cc(O)c(O)c3O)C(=O)O[C@@H]21; test: as §1; in short: as §2
[14] = tested on: O=c1oc2c(O)c(O)cc3c(=O)oc4c(O)c(O)cc1c4c23; test: (§3) Induction of H2O2-inactivated bovine milk lactoperoxidase pseudo-halogenating activity assessed as increase in hypothiocyanate formation by measuring substrate Km using thiocyanate as substrate by Lineweaver-Burk plot; in short: as §2
[15] = tested on: Oc1cc(O)c2c(c1)O[C@H](c1ccc(O)c(O)c1)[C@H](O)C2; test: as §3; in short: as §2
O=C(O)c1cc(O)c(O)c(O)c1 [16] = test: as §3; in short: as §2
COC(=O)c1cc(O)c(O)c(O)c1 [17] = test: as §3; in short: as §2
[18] = tested on: O=C(OC[C@H]1O[C@@H](OC(=O)c2cc(O)c(O)c(O)c2)[C@H](OC(=O)c2cc(O)c(O)c(O)c2)[C@@H](OC(=O)c2cc(O)c(O)c(O)c2)[C@@H]1OC(=O)c1cc(O)c(O)c(O)c1)c1cc(O)c(O)c(O)c1; test: as §3; in short: as §2
[19] = tested on: Oc1cc(O)c2c(c1)O[C@@]1(c3ccc(O)c(O)c3)Oc3cc(O)c4c(c3[C@@H]2[C@H]1O)O[C@H](c1ccc(O)c(O)c1)[C@H](O)C4; test: as §3; in short: as §2
[20] = tested on: O=C(O[C@@H]1Cc2c(O)cc(O)cc2O[C@@H]1c1cc(O)c(O)c(O)c1)c1cc(O)c(O)c(O)c1; test: as §3; in short: as §2
[21] = tested on: Oc1cc(O)c2c(c1)O[C@H](c1ccc(O)c(O)c1)[C@H](O)[C@H]2c1c(O)cc(O)c2c1O[C@H](c1ccc(O)c(O)c1)[C@H](O)[C@H]2c1c(O)cc(O)c2c1O[C@H](c1ccc(O)c(O)c1)[C@H](O)C2; test: as §3; in short: as §2
[22] = tested on: O=C(/C=C/c1ccc(O)c(O)c1)O[C@@H]1C[C@](O)(C(=O)O)C[C@@H](O)[C@H]1O; test: as §3; in short: as §2
[23] = tested on: Oc1cc(O)c2c(c1)O[C@H](c1cc(O)c(O)c(O)c1)[C@H](O)C2; test: as §3; in short: as §2
[24] = tested on: O=C(OC[C@H]1O[C@@H](OC(=O)c2cc(O)c(O)c(O)c2)[C@H](O)[C@@H](OC(=O)c2cc(O)c(O)c(O)c2)[C@@H]1O)c1cc(O)c(O)c(O)c1; test: as §3; in short: as §2
[25] = tested on: Oc1cc(O)c2c(c1)O[C@H](c1ccc(O)c(O)c1)[C@H](O)[C@H]2c1c(O)cc(O)c2c1O[C@H](c1ccc(O)c(O)c1)[C@H](O)C2; test: as §3; in short: as §2
[26] = tested on: O=C1O[C@@H]2[C@@H](OC(=O)c3cc(O)c(O)c(O)c3-c3c1cc(O)c(O)c3O)[C@H](O)O[C@@H]1COC(=O)c3cc(O)c(O)c(O)c3-c3c(O)c(O)c4oc(=O)c5c(c(O)c(O)c6oc(=O)c3c4c65)-c3c(cc(O)c(O)c3O)C(=O)O[C@@H]21; test: as §3; in short: as §2
[27] = tested on: O=c1oc2c(O)c(O)cc3c(=O)oc4c(O)c(O)cc1c4c23; test: (§4) Induction of H2O2-inactivated bovine milk lactoperoxidase pseudo-halogenating activity assessed as increase in hypothiocyanate formation by measuring ratio of Kcat to Km for substrate using thiocyanate as substrate by Lineweaver-Burk plot; in short: as §2
[28] = tested on: Oc1cc(O)c2c(c1)O[C@H](c1ccc(O)c(O)c1)[C@H](O)C2; test: as §4; in short: as §2
O=C(O)c1cc(O)c(O)c(O)c1 [29] = test: as §4; in short: as §2
COC(=O)c1cc(O)c(O)c(O)c1 [30] = test: as §4; in short: as §2
[31] = tested on: Oc1cc(O)c2c(c1)O[C@@]1(c3ccc(O)c(O)c3)Oc3cc(O)c4c(c3[C@@H]2[C@H]1O)O[C@H](c1ccc(O)c(O)c1)[C@H](O)C4; test: as §4; in short: as §2
[32] = tested on: O=C(O[C@@H]1Cc2c(O)cc(O)cc2O[C@@H]1c1cc(O)c(O)c(O)c1)c1cc(O)c(O)c(O)c1; test: as §4; in short: as §2
[33] = tested on: Oc1cc(O)c2c(c1)O[C@H](c1ccc(O)c(O)c1)[C@H](O)[C@H]2c1c(O)cc(O)c2c1O[C@H](c1ccc(O)c(O)c1)[C@H](O)[C@H]2c1c(O)cc(O)c2c1O[C@H](c1ccc(O)c(O)c1)[C@H](O)C2; test: as §4; in short: as §2
[34] = tested on: O=C(/C=C/c1ccc(O)c(O)c1)O[C@@H]1C[C@](O)(C(=O)O)C[C@@H](O)[C@H]1O; test: as §4; in short: as §2
[35] = tested on: Oc1cc(O)c2c(c1)O[C@H](c1cc(O)c(O)c(O)c1)[C@H](O)C2; test: as §4; in short: as §2
[36] = tested on: O=C(OC[C@H]1O[C@@H](OC(=O)c2cc(O)c(O)c(O)c2)[C@H](O)[C@@H](OC(=O)c2cc(O)c(O)c(O)c2)[C@@H]1O)c1cc(O)c(O)c(O)c1; test: as §4; in short: as §2
[37] = tested on: Oc1cc(O)c2c(c1)O[C@H](c1ccc(O)c(O)c1)[C@H](O)[C@H]2c1c(O)cc(O)c2c1O[C@H](c1ccc(O)c(O)c1)[C@H](O)C2; test: as §4; in short: as §2
[38] = tested on: O=C1O[C@@H]2[C@@H](OC(=O)c3cc(O)c(O)c(O)c3-c3c1cc(O)c(O)c3O)[C@H](O)O[C@@H]1COC(=O)c3cc(O)c(O)c(O)c3-c3c(O)c(O)c4oc(=O)c5c(c(O)c(O)c6oc(=O)c3c4c65)-c3c(cc(O)c(O)c3O)C(=O)O[C@@H]21; test: as §4; in short: as §2

Lactoperoxidase (Bos taurus) (from UniProt P80025)
kcat [1]: 29.3 s⁻¹ | kcat [2]: 41.4 s⁻¹ | kcat (O=C(O)c1cc(O)c(O)c(O)c1 [3]): 30.9 s⁻¹ | kcat (COC(=O)c1cc(O)c(O)c(O)c1 [4]): 80.3 s⁻¹ | kcat [5]: Not Active | kcat [6]: 60 s⁻¹ | kcat [7]: 13.9 s⁻¹ | kcat [8]: 6.43 s⁻¹ | kcat [9]: 60.6 s⁻¹ | kcat [10]: 13.9 to 43.6 s⁻¹ | kcat [11]: 63.7 s⁻¹ | kcat [12]: 4.53 s⁻¹ | kcat [13]: 11.8 s⁻¹ | Km [14]: 0.3 µM | Km [15]: 0.61 µM | Km (O=C(O)c1cc(O)c(O)c(O)c1 [16]): 177 µM | Km (COC(=O)c1cc(O)c(O)c(O)c1 [17]): 1.24 µM | Km [18]: Not Active | Km [19]: 12.7 µM | Km [20]: 0.32 µM | Km [21]: 8.41 µM | Km [22]: 1.26 µM | Km [23]: 0.32 to 0.81 µM | Km [24]: 1.37 µM | Km [25]: 0.37 µM | Km [26]: 10.6 µM | kcat/Km [27]: 9.83e+07 M⁻¹ s⁻¹ | kcat/Km [28]: 6.84e+07 M⁻¹ s⁻¹ | kcat/Km (O=C(O)c1cc(O)c(O)c(O)c1 [29]): 200000 M⁻¹ s⁻¹ | kcat/Km (COC(=O)c1cc(O)c(O)c(O)c1 [30]): 6.47e+07 M⁻¹ s⁻¹ | kcat/Km [31]: 4.74e+06 M⁻¹ s⁻¹ | kcat/Km [32]: 4.38e+07 M⁻¹ s⁻¹ | kcat/Km [33]: 800000 M⁻¹ s⁻¹ | kcat/Km [34]: 4.81e+07 M⁻¹ s⁻¹ | kcat/Km [35]: 5.37e+07 M⁻¹ s⁻¹ | kcat/Km [36]: 5.03e+07 M⁻¹ s⁻¹ | kcat/Km [37]: 1.21e+07 M⁻¹ s⁻¹ | kcat/Km [38]: 1.1e+06 M⁻¹ s⁻¹
